Calls of active or inactive are those of the source. The calls are words filed in the database; no cut-off is given here.
Key:
[1] = Growth inhibition of human NCI60 cells after 48 hrs by SRB assay; assay type: functional; conditions: NCI60, 48 h; for CC50: read-out: LC50 (the source's name)
[2] = test system: Calf thymus DNA; experiment: Binding affinity to calf thymus DNA assessed as change in melting temperature after 4 hrs; assay type: nucleic-acid assay; conditions: Bos taurus
Summary of the method: (§1)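 Calf thymus DNA at a fixed 100 μM (DNAp, 50 μM bp) in pH 7.00 buffer of 10 mM NaH₂PO₄/Na₂HPO₄ and 1 mM Na₂EDTA, 1:5 ligand/DNAp ratio, DMSO ≤0.3% v/v. Mixture kept at 37 °C for the stated time, then melted while absorbance at 260 nm was monitored. Tm taken at the midpoint of the normalized profile; ΔTm = Tm(DNA+ligand) − Tm(DNA), corrected for DMSO; mean of at least three runs.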

[3] = test system: Calf thymus DNA; experiment: Binding affinity to calf thymus DNA assessed as change in melting temperature after 18 hrs; assay type: nucleic-acid assay; conditions: Bos taurus; summary of the method: as §1
[4] = test system: K562; experiment: Cytotoxicity against human K562 cells after 96 hrs by alamar blue assay; assay type: functional, cell-based; conditions: K562, 96 h
Summary of the method: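 K562 cells kept in RPMI with 10% fetal calf serum and 2 mM glutamine, seeded at 10⁴ cells/mL. Compounds serially diluted in DMSO and added in triplicate; exposure 96 h at 37 °C, 5% CO₂. Alamar Blue (1 μM final) then added for a further 4 h; read by fluorescence emission at 580-620 nm.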

[5] = test system: HCT-116; experiment: Antitumor activity against human HCT116 cells xenografted in nu/nu BALB/c mouse assessed as delay in tumor growth at 300 ug/kg, iv; assay type: functional, cell-based
Summary of the method: (§2)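 Female nu/nu-BALB/c athymic nude mice bearing subcutaneous flank HCT 116 xenografts (10⁷ cells), dosed once intravenously at 300 μg/kg in 1% DMSO/saline once tumours reached 50-100 mm³; vehicle-only controls. Tumours measured by calliper 3 times a week (width² × length/2), expressed as volume relative to day 1. Body weight monitored daily over 12 days as % change from day 1.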

[6] = test system: Mus musculus; experiment: Toxicity in human HCT116 xenografter nu/nu BALB/c mouse assessed as change in body weight at 300 ug/kg, iv; assay type: organism-based; conditions: in vivo, 0.3 mg/kg; summary of the method: as §2

| SMILES | GI50 [1] [nM] | TGI [1] [nM] | CC50 [1] [nM] | ΔTm [2] [°C] | ΔTm [3] [°C] | IC50 [4] [nM] | Activity [5] | Activity [6] |
| --- | --- | --- | --- | --- | --- | --- | --- | --- |
| COc1ccc(C2=CN3C(=O)c4cc(OC)c(OC)cc4N=C[C@@H]3C2)cc1 | 1 | 150 | 910 | 10.5 | 10.6 | 4.9 |  |  |
| COc1cc2c(cc1OC)C(=O)N1C=C(c3ccc(C=O)cc3)C[C@H]1C=N2 | 9 | 160 | 15100 | 10.6 | 10.8 | 26.3 |  |  |
| C=Cc1ccc(C2=CN3C(=O)c4cc(OC)c(OC)cc4N=C[C@@H]3C2)cc1 | 5 | 10 | 620 | 9 | 9.2 | 69 |  |  |
| COc1cc2c(cc1OC)C(=O)N1C=C(c3cccs3)C[C@H]1C=N2 | 10 | 150 | 740 | 12.7 | 13 | 1.1 |  |  |
| COc1cc2c(cc1OC)C(=O)N1C=C(c3ccc(N)cc3)C[C@H]1C=N2 | 2 | 30 | 4790 | 6.2 | 6.5 | 14 |  |  |
| COc1cc2c(cc1OC)C(=O)N1C=C(c3ccc(C(C)(C)C)cc3)C[C@H]1C=N2 | 2 | 50 | 1940 | 9 | 9.2 | 47.8 |  |  |
| COc1cc2c(cc1OC)C(=O)N1C=C(c3ccc(-c4ccccc4)cc3)C[C@H]1C=N2 | 8 | 90 | 3630 | 8.1 | 8.4 | 19.6 |  |  |
| COc1cc2c(cc1OC)C(=O)N1C=C(c3ccc(Cl)cc3)C[C@H]1C=N2 | 2 | 70 | 4470 | 9.9 | 10.2 | 31.3 |  |  |
| C/C=C/C1=CN2C(=O)c3cc(O[C@@H]4O[C@@H](C)[C@H](NC)[C@@](C)(O)[C@H]4O)c(C)c(O)c3N[C@H](O)[C@@H]2C1 [SIBIROMYCIN] | 33 | 850 | 16700 | 16 | 16.3 | 1.4 |  |  |
| CCc1ccc(C2=CN3C(=O)c4cc(OC)c(OC)cc4N=C[C@@H]3C2)cc1 | 1 | 70 | 4170 | 9.4 | 9.7 | 79.5 |  |  |
| COc1cc2c(cc1OC)C(=O)N1C=C(c3ccc4c(c3)OCO4)C[C@H]1C=N2 | 2 | 30 | 3630 | 10.3 | 10.3 | 0.47 |  |  |
| CO[C@H]1Nc2c(ccc(C)c2O)C(=O)N2C=C(/C=C/C(N)=O)C[C@@H]12 [ANTHRAMYCIN METHYL ETHER] | 13 | 1580 | 24500 | 11.2 | 13 | 8 |  |  |
| COc1cc2c(cc1OC)C(=O)N1C=C(c3ccccc3C)C[C@H]1C=N2 | 12 | 250 | 10700 | 6.8 | 6.9 | 9.3 |  |  |
| COc1cc2c(cc1OC)C(=O)N1C=C(c3ccc(Oc4ccccc4)cc3)C[C@H]1C=N2 | 3 | 30 | 1260 | 11.9 | 12.1 | 51.1 |  |  |
| COc1cccc(C2=CN3C(=O)c4cc(OC)c(OC)cc4N=C[C@@H]3C2)c1 | 11 | 60 | 4070 | 10.1 | 10.2 | 0.45 |  |  |
| COc1cc2c(cc1OC)C(=O)N1C=C(c3ccc4ccccc4c3)C[C@H]1C=N2 | 0.6 | 15 | 400 | 15.4 | 15.7 | 45.4 |  |  |
| COc1cc2c(cc1OC)C(=O)N1C=C(c3cnc4ccccc4c3)C[C@H]1C=N2 | 0.1 | 1 | 180 | 18.1 | 18.2 | 8.9 |  |  |
| COc1cc2c(cc1OC)C(=O)N1C=C(c3ccc(SC)cc3)C[C@H]1C=N2 | 5 | 20 | 1440 | 10.5 | 10.7 | 19 |  |  |
| COc1cc2c(cc1OC)C(=O)N1C=C(c3ccccc3)C[C@H]1C=N2 | 2 | 40 | 5130 | 10.6 | 10.8 | 2.5 |  |  |
| COc1cc2c(cc1OC)C(=O)N1C=C(c3c(C)cccc3C)C[C@H]1C=N2 | 851 | 3460 | 20900 | 0.5 | 0.5 | > 1000 |  |  |
| COc1cc2c(cc1OC)C(=O)N1C=C(c3ccc(C#N)cc3)C[C@H]1C=N2 | 3 | 150 | 7410 | 10.9 | 11 | 19.8 |  |  |
| COc1cc2c(cc1OC)C(=O)N1C=C(c3ccc(C)cc3)C[C@H]1C=N2 | 2 | 180 | 8900 | 9.8 | 10.1 | 0.28 |  |  |
| COc1cc2c(cc1OC)C(=O)N1C=C(c3ccc(N(C)C)cc3)C[C@H]1C=N2 | 3 | 40 | 3230 | 7.6 | 8 | 32.1 |  |  |
| COc1cc2c(cc1OC)C(=O)N1C=C(c3ccc(C(C)C)cc3)C[C@H]1C=N2 | 4 | 60 | 4460 | 6.7 | 6.9 | 115 |  |  |
| COc1cc2c(cc1OC)C(=O)N1C=C(c3ccc(C(F)(F)F)cc3)C[C@H]1C=N2 | 4 | 30 | 1660 | 11.7 | 11.9 | 24.3 |  |  |
| COc1cc2c(cc1OC)C(=O)N1C=C(c3ccc4ncccc4c3)C[C@H]1C=N2 | 0.4 | 4 | 190 | 19.9 | 20.5 | 1.4 | Active | Non-toxic |
| COc1cc2c(cc1OC)C(=O)N1C=C(c3ccc(F)cc3)C[C@H]1C=N2 | 2 | 120 | 11200 | 10.4 | 10.6 | 1.6 |  |  |

— ChEMBL document CHEMBL1165887, “Structure-activity relationships of monomeric C2-aryl pyrrolo[2,1-c][1,4]benzodiazepine (PBD) antitumor agents” (J Med Chem, 2010)
